An excerpt weighted towards active compounds, which were near 4% of everything screened.
Rev-RRE block: disrupts HIV-1 Rev binding to RRE RNA; P05866; Rev peptide-RRE RNA binding, FRET; inhibition, % at 8 µM; 0.79% of 97,000 active;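 active means inhibition above the screen-wide mean plus 3 SD, cut at about 35% in these data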
Target sequence (P05866 whole entry, looked up): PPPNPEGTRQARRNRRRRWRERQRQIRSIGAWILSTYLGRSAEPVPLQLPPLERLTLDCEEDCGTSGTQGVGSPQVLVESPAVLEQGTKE
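Material: labelled RRE RNA duplex and labelled Rev peptide / Buffer or medium: HEPES pH 7.5 salt buffer with EDTA / Compound dosing: single point, 8 µM final nominal compound concentration / Benchmarks: DMSO low control, neomycin B high control / Timing: 5 min preincubation and 15 min binding, 25 °C / Technique: FRET fluorescence readout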
ERa coact pot: enhances coactivator binding to human estrogen receptor alpha | coactivator binding (% of control), % at 25.6 µM | P03372 | TR-FRET ERalpha-LBD/SRC-Cy5 coactivator binding, 2 h; 100 = basal binding, no effect | 1.3% of 86,000 active | AID 639; in the data active means activity above about 200%;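 further: binding measured in presence of low estradiol as agonist stimulus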
Target sequence (P03372 whole entry, looked up, the tested form may be a part): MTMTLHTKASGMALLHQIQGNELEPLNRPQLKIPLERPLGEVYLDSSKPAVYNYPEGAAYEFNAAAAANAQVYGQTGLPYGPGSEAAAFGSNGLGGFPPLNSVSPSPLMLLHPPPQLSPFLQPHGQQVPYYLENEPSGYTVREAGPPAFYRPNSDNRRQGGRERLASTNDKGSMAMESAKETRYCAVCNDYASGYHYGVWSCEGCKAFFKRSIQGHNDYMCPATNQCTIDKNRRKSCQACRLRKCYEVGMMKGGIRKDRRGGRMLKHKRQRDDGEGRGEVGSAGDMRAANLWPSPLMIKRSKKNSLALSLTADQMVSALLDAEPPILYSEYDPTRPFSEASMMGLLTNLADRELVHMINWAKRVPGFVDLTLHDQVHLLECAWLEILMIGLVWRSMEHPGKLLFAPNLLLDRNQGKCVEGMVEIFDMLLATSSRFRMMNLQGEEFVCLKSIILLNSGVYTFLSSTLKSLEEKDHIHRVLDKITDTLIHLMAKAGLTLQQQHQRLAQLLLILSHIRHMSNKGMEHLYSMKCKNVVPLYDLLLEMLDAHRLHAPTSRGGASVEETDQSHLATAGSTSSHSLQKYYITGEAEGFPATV
ERa coact inh: blocks coactivator binding to human estrogen receptor alpha | 1.7% of 86,000 active | AID 629 | inhibition, % at 25.6 µM | TR-FRET ER-alpha LBD / SRC-1 peptide, estradiol-bound; in the data active means inhibition above about 50%
ERb coact inh: blocks coactivator binding to human estrogen receptor beta; 1.3% of 86,000 active; inhibition, % at 25.6 µM; Q92731; TR-FRET ER-beta LBD / SRC1-Cy5 peptide binding; receptor agonist-loaded with 1 µM estradiol;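 active means compounds whose percent inhibition of the receptor-coactivator binding signal exceeds about 50% in the single-dose screen, limit read from the data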
FAK inh: FAK (human) kinase inhibition; inhibition, %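 (tested at 7 µM)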; Q05397; AID 727; biochemical FAK kinase activity assay; 0.84% of 97,000 active; in the data active means inhibition above about 19%
Smad3 FoxH1 inh: blocks human Smad3 binding to FoxH1 peptide | P84022 | TR-FRET Smad3/Dy647-FoxH1 peptide binding, europium anti-His | inhibition, % at 25 µM | 0.29% of 88,000 active | AID 630;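 active means compounds that reduce the energy-transfer binding signal between the protein and its labelled peptide by more than half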
Hits are given with their value; i = inactive; nt = not tested or not shown; [ ] = remark or other dose.

SMILES	Rev-RRE block	ERa coact pot	ERa coact inh	ERb coact inh	FAK inh	Smad3 FoxH1 inh
CC(NC(=O)c1ccccc1)(C(=O)O)C(=O)O	nt	nt	nt	nt	nt	i
CN(C)CC/C=C1/c2ccccc2Sc2c(O)cc(Cl)cc21	i	i	i	i	40.2	i
CCC(=O)N1CCn2c1nc1ccccc12	i	i	i	55.2[fluorescence artefact?]	i	i
CCOc1ccccc1C(=O)N(Cc1ccccc1)Cc1cc2cc3c(cc2[nH]c1=O)OCCO3	i	i	i	i	i	i
CCOc1ccc2c(c1)-c1c(ssc1=S)C(C)(C)N2	i	nt	nt	nt	i	nt
Cc1c2c(n3c(nc4ccccc43)c1C#N)N(Cc1ccccn1)CC2	nt	i	i	i	nt	i
Cc1sc2nc(CSc3nnc(Cc4cccs4)n3C3CCCCC3)[nH]c(=O)c2c1C	56	i	i	i	i	i
CC(C)c1ccc2c(c1)CC[C@@H]1[C@](C)(CN)CCC[C@@]21C	nt	nt	nt	nt	nt	i
CCOC(=O)CN1C=C(c2ccc3ccccc3n2)C(C[N+](=O)[O-])c2ccccc21 (stereo not given)	94[fluorescence artefact?]	i	i	i	i	i
COCCCn1c(=N)c(C(N)=S)cc2c(=O)n3cccc(C)c3nc21	nt	i	69[fluorescence artefact?]	i	nt	i
Cc1cc2cc(CNC(=O)C3CC3)ccc2n1C	i	nt	nt	nt	i	nt
c1nnc(NCNc2nncs2)s1	nt	nt	nt	nt	nt	i
O=S(=O)(Nc1nccs1)c1ccc(Cl)cc1	i	i	i	i	i	i
Cc1nn(-c2ccccc2)c(C)c1NC(=O)Cc1cccs1	nt	i	59[fluorescence artefact?]	53	nt	i
CCC(=O)Oc1ccc(C(CC)C(CC)c2ccc(OC(=O)CC)cc2)cc1 (stereo not given)	nt	577	i	i	nt	i
CCC(=O)NCCn1c(C)cc2ccccc21	i	i	i	i	i	i
COc1cc2[nH]c(=O)n(CCCCCC(=O)N3CCN(c4ccccc4)CC3)c(=O)c2cc1OC	i	i	i	i	i	i
Cc1cc(NC(=O)C(C)C)ncc1NC(=O)Cc1ccccc1	i	i	i	i	i	i
CC(=O)Nc1nonc1-c1nc2ccccc2n1N(C(C)=O)C(C)=O	i	i	86[fluorescence artefact?]	76	i	i
O=C(Nc1nc2c(s1)CN(Cc1ccccc1)CC2)c1cccc(S(=O)(=O)N2CCc3ccccc32)c1	121.9[fluorescence artefact?]	499.9[fluorescence artefact?]	i	i	i	i
CCn1c(CNc2ccc(F)cc2)nnc1SCC(=O)Nc1ccc(OC)cc1	i	i	i	i	i	i
CN1CCN(c2ccc(NC(=O)c3cccc(OCc4ccccc4)c3)cc2)CC1	i	i	i	62[fluorescence artefact?]	i	i
CCCc1nc2n[nH]c(N)c2c2c1COC(C)(C)C2	i	i	i	i	i	i
Cc1cccc(C)c1OC(=O)CSc1nnc(-c2ccccc2O)o1	i	i	i	i	i	i
Cc1ccc(N[C@H](c2ccccc2)c2ccc3cccnc3c2O)cc1	nt	nt	nt	nt	nt	i
SMILES	Rev-RRE block	ERa coact pot	ERa coact inh	ERb coact inh	FAK inh	Smad3 FoxH1 inh
CC(C)c1ccccc1NC(=O)c1cnccn1	i	i	i	i	i	i
N#CCCN1CCn2c1nc1ccccc12	i	200.3	i	i	i	i
CCOC(=O)N1CCC(N2CCN(S(=O)(=O)c3ccc4ccccc4c3)CC2)CC1	i	nt	nt	nt	i	nt
Cc1ccc(S(=O)(=O)Nc2nc(C)c(NC(=O)Nc3ccc(Cl)cc3Cl)s2)cc1	i	nt	nt	nt	i	nt
N#Cc1c(C(F)(F)F)cc(-c2cccc(Cl)c2)[nH]c1=O	i	nt	nt	nt	i	nt
Clc1ccc(SCc2cn3ccsc3n2)cc1	i	365.6[fluorescence artefact?]	i	i	i	i
O=C(NC1CCCC1)c1cnn2c(C(F)(F)F)cc(-c3ccc4c(c3)OCO4)nc12	i	i	60[fluorescence artefact?]	i	i	i
CSc1ccccc1NC(=O)c1cnccn1	i	i	56.5[fluorescence artefact?]	i	i	i
Cc1ccc2[nH]c(=O)c(-c3nc4ccccn4c3NCc3ccco3)cc2c1	i	i	53	i	i	i
CCn1cc(-c2cc(C(F)(F)F)n3nc(C(=O)O)cc3n2)c(C)n1	i	i	64.1[fluorescence artefact?]	75.4[fluorescence artefact?]	i	i
N#Cc1nc(-c2ccc(OCc3ccccc3)cc2)oc1NCCN1CCOCC1	i	235[fluorescence artefact?]	i	i	i	i
O=C(COc1ncnc2ccc(Br)cc12)Nc1ccc(N2CCOCC2)cc1	i	i	i	i	i	i
N#Cc1cc([N+](=O)[O-])ccc1Oc1cccc(/C=N/NC(=O)c2cccc(Cl)c2)c1	i	nt	nt	nt	i	nt
COc1cc(/C=C/C(=O)c2ccc(Cl)s2)cc(OC)c1O	i	nt	nt	nt	i	nt
Cc1ccc(-n2nnnc2SCC(=O)c2c(N)n(CC(C)C)c(=O)n(C)c2=O)cc1	i	242	i	i	i	i
O=C(NCc1ccco1)c1ccc(=O)[nH]n1	i	i	i	67[fluorescence artefact?]	i	i
CCn1c(SCC(=O)Nc2ccc3c(c2)c2ccccc2n3CC)nnc1-c1cnccn1	nt	i	73.5	i	nt	i
CCOC(=O)c1c(C)[nH]c(C=Nc2ccccc2)c1O	i	i	i	i	i	i
COc1cc2[nH]c(=O)n(CCC(=O)N3CCN(c4cccc(C)c4C)CC3)c(=O)c2cc1OC	i	i	53[fluorescence artefact?]	i	i	i
Cc1ccc(NC(=O)/C(=C\c2ccc3c(c2)OCO3)NC(=O)c2ccco2)cc1	i	nt	nt	nt	i	nt
CCOC(=O)Cn1c(CN(C)Cc2ccccc2)nc2c1c(=O)n(C)c(=O)n2C	i	nt	nt	nt	53	nt
c1ccc(-n2nnnc2-n2cnc3ccccc32)cc1	i	i	i	i	i	i
CC(=O)C=NCC(=O)O	nt	nt	nt	nt	nt	i
CC(=O)Nc1nc2c(c3c1c(=O)oc1ccccc13)CC(C)CC2 (stereo not given)	i	226.7[fluorescence artefact?]	i	i	i	i
CN(C)C[C@H]1CCC2=C(C1=O)C(c1ccc(Cl)c(Cl)c1)C1=C(CC[C@H](CN(C)C)C1=O)O2	nt	nt	nt	nt	nt	i
SMILES	Rev-RRE block	ERa coact pot	ERa coact inh	ERb coact inh	FAK inh	Smad3 FoxH1 inh
O=C(O)[C@@H](Cc1c[nH]c2ccccc12)C(=O)NO	nt	nt	nt	nt	nt	i
O=C(O)CSSCC(=O)O	nt	nt	nt	nt	nt	i
Cc1oc(-c2ccc(Cl)cc2)nc1CN1CCCC(C(=O)NCc2ccccn2)C1 (stereo not given)	i	i	i	i	i	i
CC(=O)Nc1nc(CC(C)C)cc2c1c(=O)oc1ccccc12	i	i	i	i	i	i
COc1ccccc1-c1cc(C(=O)NC(C)c2ccccc2)no1 (stereo not given)	i	276[fluorescence artefact?]	i	i	i	i
O=C(O)c1ccccc1NCn1c(=S)sc2ccccc21	nt	nt	nt	nt	nt	i
c1ccc(Cc2nnc3sc(-c4ccco4)nn23)cc1	i	i	64.2[fluorescence artefact?]	59.1	i	i
COC(=O)c1ccccc1NC(=O)CSc1nc(NC(=O)c2ccccc2)c2c(C)c(C)oc2n1	i	i	i	i	i	i
CN(Cc1ccccc1)S(=O)(=O)c1ccc(S(=O)(=O)N2CCN(CCC#N)CC2)cc1	i	i	i	i	i	i
COc1ccc(OC2C(=O)N(Cc3ccc4c(c3)OCO4)C2c2sccc2C)cc1 (stereo not given)	i	nt	nt	nt	i	nt
O=C(O)C1C(C(=O)O)C(C(=O)O)C1C(=O)O (stereo not given)	nt	nt	nt	nt	nt	i

From PubChem
